A word on the IC50: it is the point on the concentration scale where inhibition reaches its midpoint.

Data set [1] has as its system MCF-7 cells. Description: Cell cycle distribution. The format is cell-based, human. The conditions noted are these: 24 h.
Another data set relates to MCF-10A cells. Briefly: MTT cell viability assay, normal breast MCF-10A. The class given is cell-based, human. (In general: Tetrazolium assays rely on reduction of a dye to a coloured formazan, in cell work by metabolically active cells.)
For a further data set, the system named is MDA-MB-231 cells. Briefly: Cell cycle distribution. The format is cell-based, human. The conditions noted are these: 24 h.
Data set [2] deals with human breast cancer cell lines (MCF-7 and MDA-MB-231). Briefly: MTT assay, activity against cancer cells. The format is cell-based. The conditions noted are these: 72 h, up to 50 μM. In a few lines:
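ATCC cells were used. MCF-7 was grown in DMEM with 10% FBS, insulin, pyruvate and NEAA; MDA-MB-231 in DMEM with 10% FBS, NEAA and L-glutamine. Cells were seeded at 3×10³/well and exposed 72 h to 0, 1, 5, 10, 25, 50 μM, with a DMSO vehicle. MTT (5 mg/mL stock) was added for 2–4 h at 37°C; formazan was dissolved in DMSO and read at A570. Viability = mean OD treated/DMSO control; IC50 from three separate experiments.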

For data set [3], the system named is MCF-7 cells. Briefly: MTT cell viability assay, MCF-7. The conditions noted are these: Homo sapiens, MCF7, 72 h, read-out: IC50 MCF-7, MTT, 72 h, 1-50 μM. The format is cell-based.

`C=C1C(=O)O[C@H]2C[C@H](C)[C@@]34C[C@@]5(C(=O)O[C@H]6C[C@@H](C)[C@@H]7[C@@H](OC(C)=O)C[C@H](O)[C@@]7(C)C[C@@H]65)[C@@H](C(C)=C3C[C@H]12)[C@@H]4O` [Compound 1, Lineariifolianoid E]: the “effect on cell cycle progression” value was “dose-dependent cell cycle arrest in the G2/M phase” in the data set on MCF-7 cells [1] (MCF-7, 0, 1, 2.5 μM); “dose-dependent cell cycle arrest in both S and G2/M phase” with MDA-MB-231 cells (MDA-MB-231, 0, 1, 2.5 μM). Besides, the “cell cycle arrest at 2.5 μM” value in the data set with MCF-7 cells [1] (MCF-7, 2.5 μM) was “a majority of the MCF-7 cells were arrested in the G2/M phase”; in the data set on MDA-MB-231 cells (MDA-MB-231, 2.5 μM) it was “significant increase in the number of cells in both S and G2/M phases”. Besides, in the data set on MCF-10A cells (normal breast cell line), the “toxicity to MCF-10A cells” value was “low toxicity”.

For the compound `C=C1C(=O)O[C@H]2C[C@H](C)[C@H]3[C@@H](O)C[C@@](C)(O)[C@@]34O[C@H]4[C@H]12` [Compound 6, 5α,6α-epoxy-2α,4α-dihydroxy-1β-guai-11(13)-en-12,8α-olide], in data set [2], the “activity against cancer cells” value is reported as “did not show visible activity”.

As to `C=C1C(=O)O[C@@H]2CC(C)=C3[C@@H](OC(C)=O)C[C@@](C)(O)[C@@H]3[C@@H](O)[C@H]12` [Compound 7, 6α-hydroxyinuchinenolide B], the “activity against cancer cells” value in data set [2] is on record as “did not show visible activity”.

Turning to `CC(=O)O[C@H]1C=C(CCO)[C@@H](C)C[C@H]2OC(=O)[C@@H](C)[C@@H]12` [Compound 9, 6β-acetoxysundiversifolide], the “activity against cancer cells” value in data set [2] is listed as “did not exhibit any noticeable activity”.

In the case of `C=C1C(=O)O[C@@H]2CC(C)=C3[C@@H](C[C@H]12)[C@](C)(O)C[C@@H]3O` [Compound 10, deacetylinuchinenolide B], the “activity against cancer cells” value in data set [2] was “did not show visible activity”.

On to `C[C@@H]1C2=C[C@H]3[C@@H](C[C@@]2(C)CC[C@@H]1O)OC(=O)[C@@H]3C` [Compound 15, 3β-hydroxy-11α,13-dihydroalantolactone], for which the “activity against cancer cells” value in data set [2] was “did not exhibit any noticeable activity”.

For `COc1cccc2c1C(=O)c1c(O)c3c(c(O)c1C2=O)C[C@@](O)(C(=O)CO)C[C@@H]3O[C@H]1C[C@H](N)[C@H](O)[C@H](C)O1` [Doxorubicin], the concentration for half-maximal inhibition (IC50) in the data set with MCF-7 cells [3] came out at 700 ± 60 nM.

`CC(=O)O[C@H]1C(=O)[C@@]2(C)[C@H]([C@H](OC(=O)c3ccccc3)[C@]3(O)C[C@H](OC(=O)[C@H](O)[C@@H](NC(=O)c4ccccc4)c4ccccc4)C(C)=C1C3(C)C)[C@]1(OC(C)=O)CO[C@@H]1C[C@@H]2O` [Paclitaxel, reference compound]: the half-inhibitory concentration (IC50) in the data set on MCF-10A cells (Homo sapiens, MCF-10A, 72 h, read-out: IC50 MCF-10A) was 427 ± 55.4 nM.

The record behind these values is PMC4094229 (European journal of medicinal chemistry, 2013).
